Source: ChEMBL document CHEMBL4680071, “Structure guided generation of thieno[3,2-d]pyrimidin-4-amine Mycobacterium tuberculosis bd oxidase inhibitors” (RSC Med Chem, 2021)

Key:
[1] = Inhibition of cytochrome-bd oxidase in Mycobacterium bovis BCG assessed as replicating ATP by measuring ATP depletion incubated for 15 hrs in presence of Q203 by BacTiter-Glo luminescence assay; parameters: species or system Mycobacterium tuberculosis variant bovis BCG
In short: (§1)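 Cultures grown in Middlebrook 7H9 with 0.05% Tween 80, 0.5% glycerol, BSA fraction V, D-glucose and NaCl. Cells pelleted, resuspended in glycerol-free medium at about 10^7 CFU/mL, added to compound dilutions. Plates incubated 15 h at 37°C. BacTiter-Glo reagent added, luminescence read after 12 min to give ATP level. IC50 from curve fitting.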

[2] = Inhibition of cytochrome-bd oxidase in Mycobacterium bovis BCG assessed as replicating ATP by measuring ATP depletion incubated for 15 hrs in absence of Q203 by BacTiter-Glo luminescence assay; parameters: species or system Mycobacterium tuberculosis variant bovis BCG; in short: as §1

## Clc1ccc(CCNc2ncnc3ccsc23)cc1
[1]
  IC50: 30.4 mM
[2]
  IC50: > 50 mM

## COc1ccc(CCNc2ncnc3sccc23)cc1
[1]
  IC50: > 0.05 mM

## FC(F)(F)Oc1ccc(CCNc2ncnc3ccsc23)cc1
[1]
  IC50: 12.6 mM
[2]
  IC50: > 50 mM

## CN(C)c1ccc(CCNc2ncnc3ccsc23)cc1
[1]
  IC50: 38.9 mM
[2]
  IC50: > 50 mM

## FC(F)(F)c1ccc(Oc2ccc(Nc3ncnc4ccccc34)cc2)cc1
[1]
  IC50: 0.8 mM
[2]
  IC50: > 50 mM

## FS(F)(F)(F)(F)c1ccc(CCNc2ncnc3ccsc23)cc1
[1]
  IC50: 27.1 mM
[2]
  IC50: > 50 mM

## FC(F)(F)c1cccc(CCNc2ncnc3ccsc23)c1
[1]
  IC50: 25.6 mM
[2]
  IC50: > 50 mM

## FC(F)(F)Oc1ccc(CNc2ncnc3ccsc23)cc1
[1]
  IC50: 38.1 mM
[2]
  IC50: > 50 mM

## CC(C)(C)c1ccc(CCNc2ncnc3ccsc23)cc1
[1]
  IC50: 5.8 mM
[2]
  IC50: > 50 mM

## Clc1ccc(CCNc2ncnc3ccsc23)cc1Cl
[1]
  IC50: 25.6 mM
[2]
  IC50: > 50 mM

## c1ccc(CCNc2ncnc3ccsc23)cc1
[1]
  IC50: 43.3 mM
[2]
  IC50: > 50 mM

## Cc1ccc(CCNc2ncnc3ccsc23)cc1
[1]
  IC50: 40.4 mM
[2]
  IC50: > 50 mM

## FC(F)(F)Oc1ccc(Nc2ncnc3ccsc23)cc1
[1]
  IC50: 22.9 mM
[2]
  IC50: > 50 mM

## FC(F)(F)c1ccc(CCNc2ncnc3ccsc23)cc1
[1]
  IC50: 33.1 mM
[2]
  IC50: > 50 mM

## COc1ccc(CCNc2ncnc3ccsc23)cc1
[1]
  IC50: 42.8 mM
[2]
  IC50: > 50 mM

## FC(F)(F)c1ccccc1CCNc1ncnc2ccsc12
[1]
  IC50: 12.4 mM
[2]
  IC50: > 50 mM

## COc1nc2ccc(Br)cc2cc1[C@@H](c1ccccc1)[C@@](O)(CCN(C)C)c1cccc2ccccc12 [BEDAQUILINE]
[1]
  IC50: 0.09 mM
[2]
  IC50: 0.17 mM
